Test results published in ChEMBL document CHEMBL3085640, “Synthesis and antimicrobial activity of some novel hydrazide, benzochromenone, dihydropyridine, pyrrole, thiazole and thiophene derivatives” (2013).
In brackets after ≈: the same amount, converted by molar mass. Activity calls are given as the source filed them. No cut-off for these calls is given here.

Experiments:
Format in all cases: functional
[1] = test system: Escherichia coli; assay: Antibacterial activity against Escherichia coli MTCC 443 assessed as growth inhibition after 24 hrs by broth microdilution method
In short: (§1)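 MIC by broth microdilution in Müller-Hinton broth. DMSO stocks are diluted in broth to give two-fold serial dilutions, and about 10^6 CFU/mL of bacteria is added per well. Sealed plates are incubated in a humid chamber at 36 °C for 24 h. The MIC is the lowest concentration showing no visible turbidity. Run only for compounds giving zones >10 mm.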

[2] = test system: Candida albicans; assay: Antifungal activity against Candida albicans assessed as growth inhibition at 1 mg/mL after 48 hrs by […] method; conditions: read-out: DIZ
In short: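 Sterile filter-paper discs soaked in a 1 mg/mL DMSO solution of the compound are placed on nutrient agar seeded with about 10^4 CFU/mL of C. albicans, in triplicate. Plates are incubated at 36 °C for 48 h. The read-out is the mean diameter of the inhibition zone in mm, with a DMSO-only control.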

[3] = test system: Staphylococcus aureus; assay: Antibacterial activity against Staphylococcus aureus MTCC 96 assessed as growth inhibition after 24 hrs by broth microdilution method; in short: as §1
[4] = test system: Staphylococcus aureus; assay: Antibacterial activity against Staphylococcus aureus MTCC 96 assessed as growth inhibition at 1 mg/mL after 24 hrs by […] method; conditions: for zone of inhibition at 1000 µg/mL: MTCC 96, 24 h, read-out: DIZ
In short: (§2)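 Sterile filter-paper discs soaked in a 1 mg/mL DMSO solution of the compound are placed on nutrient agar seeded with about 10^6 CFU/mL of bacteria, in triplicate. Plates are incubated at 36 °C for 24 h. The read-out is the mean diameter of the inhibition zone in mm. DMSO alone serves as the control.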

[5] = test system: Candida albicans; assay: Antifungal activity against Candida albicans assessed as growth inhibition after 48 hrs by broth microdilution method
In short: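 MIC by broth microdilution in Sabouraud liquid medium. DMSO stocks are serially diluted two-fold in broth and inoculated with C. albicans. Sealed plates are incubated in a humid chamber at 36 °C for 48 h. The MIC is the lowest concentration without visible turbidity. Run only for compounds giving zones >10 mm.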

[6] = test system: Escherichia coli; assay: Antibacterial activity against Escherichia coli MTCC 443 assessed as growth inhibition at 1 mg/mL after 24 hrs by […] method; conditions: for zone of inhibition at 1000 µg/mL: MTCC 443, 24 h, read-out: DIZ; in short: as §2

## C/C(=N\NC(=O)c1sc(=S)n(-c2ccccc2)c1N)c1cc2c(ccc3ccccc32)oc1=O
[1]; MTCC 443, 24 h
  MIC: 93.7 µg/mL (≈ 193 µM)
[2]
  zone of inhibition at 1000 µg/mL: 15 mm
[3]; MTCC 96, 24 h
  MIC: 125 µg/mL (≈ 257 µM)
[4]
  zone of inhibition at 1000 µg/mL: 26 mm
[5]
  MIC: 125 µg/mL (≈ 257 µM)
[6]
  zone of inhibition at 1000 µg/mL: 27 mm

## C/C(=N\NC(=O)c1sc(N)c(C#N)c1N)c1cc2c(ccc3ccccc32)oc1=O
[1]
  MIC: inactive
[2]
  zone of inhibition at 1000 µg/mL: 20 mm
[3]
  MIC: inactive
[4]
  growth inhibition (GI): inactive
[5]
  MIC: 125 µg/mL (≈ 299 µM)
[6]
  growth inhibition (GI): inactive

## C/C(=N\NC(=O)/C(C#N)=C/c1ccc(F)cc1)c1cc2c(ccc3ccccc32)oc1=O
[1]; MTCC 443, 24 h
  MIC: 250 µg/mL (≈ 588 µM)
[2]
  zone of inhibition at 1000 µg/mL: 18 mm
[3]; MTCC 96, 24 h
  MIC: 125 µg/mL (≈ 294 µM)
[4]
  zone of inhibition at 1000 µg/mL: 22 mm
[5]
  MIC: 125 µg/mL (≈ 294 µM)
[6]
  zone of inhibition at 1000 µg/mL: 20 mm

## C/C(=N\NC(=O)c1c(N)sc2c1CCCC2)c1cc2c(ccc3ccccc32)oc1=O
[1]
  MIC: inactive
[2]
  zone of inhibition at 1000 µg/mL: 9 mm
[3]; MTCC 96, 24 h
  MIC: 375 µg/mL (≈ 869 µM)
[4]
  zone of inhibition at 1000 µg/mL: 5 mm
[5]
  MIC: 500 µg/mL (≈ 1160 µM)
[6]
  growth inhibition (GI): inactive

## C/C(=N\NC(=O)/C(C#N)=C/N(C)C)c1cc2c(ccc3ccccc32)oc1=O
[1]
  MIC: inactive
[2]
  zone of inhibition at 1000 µg/mL: 7 mm
[3]
  MIC: inactive
[4]
  growth inhibition (GI): inactive
[5]
  MIC: 750 µg/mL (≈ 2000 µM)
[6]
  growth inhibition (GI): inactive

## COc1ccc(OC)c(-c2c(C#N)c(O)n(/N=C(\C)c3cc4c(ccc5ccccc54)oc3=O)c(=O)c2C#N)c1
[1]; MTCC 443, 24 h
  MIC: 188 µg/mL (≈ 352 µM)
[2]
  zone of inhibition at 1000 µg/mL: 10 mm
[3]; MTCC 96, 24 h
  MIC: 250 µg/mL (≈ 469 µM)
[4]
  zone of inhibition at 1000 µg/mL: 13 mm
[5]
  MIC: 250 µg/mL (≈ 469 µM)
[6]
  zone of inhibition at 1000 µg/mL: 20 mm

## CC1(C)S[C@@H]2[C@H](NC(=O)[C@H](N)c3ccccc3)C(=O)N2[C@H]1C(=O)O [AMPICILLIN]
[1]; MTCC 443, 24 h
  MIC: 125 µg/mL (≈ 358 µM)
[3]; MTCC 96, 24 h
  MIC: 188 µg/mL (≈ 537 µM)
[4]
  zone of inhibition at 1000 µg/mL: 25 mm
[6]
  zone of inhibition at 1000 µg/mL: 27 mm

## C/C(=N\NC(=O)/C(C#N)=C/c1cccnc1)c1cc2c(ccc3ccccc32)oc1=O
[1]; MTCC 443, 24 h
  MIC: 125 µg/mL (≈ 306 µM)
[2]
  zone of inhibition at 1000 µg/mL: 19 mm
[3]; MTCC 96, 24 h
  MIC: 125 µg/mL (≈ 306 µM)
[4]
  zone of inhibition at 1000 µg/mL: 22 mm
[5]
  MIC: 125 µg/mL (≈ 306 µM)
[6]
  zone of inhibition at 1000 µg/mL: 23 mm

## Clc1ccccc1C(c1ccccc1)(c1ccccc1)n1ccnc1 [CLOTRIMAZOLE]
[2]
  zone of inhibition at 1000 µg/mL: 30 mm
[5]
  MIC: 5.8 µg/mL (≈ 16.8 µM)

## C/C(=N\NC(=O)c1cc2c(ccc3ccccc32)oc1=O)c1cc2c(ccc3ccccc32)oc1=O
[1]; MTCC 443, 24 h
  MIC: 93.7 µg/mL (≈ 197 µM)
[2]
  zone of inhibition at 1000 µg/mL: 20 mm
[3]; MTCC 96, 24 h
  MIC: 62.5 µg/mL (≈ 132 µM)
[4]
  zone of inhibition at 1000 µg/mL: 27 mm
[5]
  MIC: 188 µg/mL (≈ 395 µM)
[6]
  zone of inhibition at 1000 µg/mL: 28 mm

## C/C(=N\NC(=O)CC#N)c1cc2c(ccc3ccccc32)oc1=O
[1]; MTCC 443, 24 h
  MIC: 125 µg/mL (≈ 391 µM)
[2]
  zone of inhibition at 1000 µg/mL: 11 mm
[3]; MTCC 96, 24 h
  MIC: 125 µg/mL (≈ 391 µM)
[4]
  zone of inhibition at 1000 µg/mL: 21 mm
[5]
  MIC: 250 µg/mL (≈ 783 µM)
[6]
  zone of inhibition at 1000 µg/mL: 23 mm

## C/C(=N\NC(=O)/C(C#N)=N/Nc1ccc(C)cc1)c1cc2c(ccc3ccccc32)oc1=O
[1]; MTCC 443, 24 h
  MIC: 125 µg/mL (≈ 286 µM)
[2]
  zone of inhibition at 1000 µg/mL: 21 mm
[3]; MTCC 96, 24 h
  MIC: 125 µg/mL (≈ 286 µM)
[4]
  zone of inhibition at 1000 µg/mL: 24 mm
[5]
  MIC: 125 µg/mL (≈ 286 µM)
[6]
  zone of inhibition at 1000 µg/mL: 24 mm

## C/C(=N\n1c(N)cc(N)c(C#N)c1=O)c1cc2c(ccc3ccccc32)oc1=O
[1]; MTCC 443, 24 h
  MIC: 125 µg/mL (≈ 324 µM)
[2]
  zone of inhibition at 1000 µg/mL: 18 mm
[3]; MTCC 96, 24 h
  MIC: 375 µg/mL (≈ 973 µM)
[4]
  zone of inhibition at 1000 µg/mL: 8 mm
[5]
  MIC: 125 µg/mL (≈ 324 µM)
[6]
  zone of inhibition at 1000 µg/mL: 23 mm

## C/C(=N\n1c(N)c(C#N)c(-c2ccc(F)cc2)c(C#N)c1=O)c1cc2c(ccc3ccccc32)oc1=O
[1]; MTCC 443, 24 h
  MIC: 125 µg/mL (≈ 255 µM)
[2]
  zone of inhibition at 1000 µg/mL: 10 mm
[3]; MTCC 96, 24 h
  MIC: 125 µg/mL (≈ 255 µM)
[4]
  zone of inhibition at 1000 µg/mL: 21 mm
[5]
  MIC: 375 µg/mL (≈ 766 µM)
[6]
  zone of inhibition at 1000 µg/mL: 21 mm

## C/C(=N\N1C(=O)C(C#N)C=C1c1ccccc1)c1cc2c(ccc3ccccc32)oc1=O (configuration not stated)
[1]; MTCC 443, 24 h
  MIC: 250 µg/mL (≈ 596 µM)
[2]
  zone of inhibition at 1000 µg/mL: 13 mm
[3]; MTCC 96, 24 h
  MIC: 125 µg/mL (≈ 298 µM)
[4]
  zone of inhibition at 1000 µg/mL: 13 mm
[5]
  MIC: 250 µg/mL (≈ 596 µM)
[6]
  zone of inhibition at 1000 µg/mL: 16 mm

## C/C(=N\n1c(O)c(C#N)c(-c2cccc(O)c2)c(C#N)c1=O)c1cc2c(ccc3ccccc32)oc1=O
[1]; MTCC 443, 24 h
  MIC: 125 µg/mL (≈ 256 µM)
[2]
  zone of inhibition at 1000 µg/mL: 19 mm
[3]; MTCC 96, 24 h
  MIC: 250 µg/mL (≈ 512 µM)
[4]
  zone of inhibition at 1000 µg/mL: 12 mm
[5]
  MIC: 188 µg/mL (≈ 384 µM)
[6]
  zone of inhibition at 1000 µg/mL: 24 mm

## C/C(=N\NC(=O)/C(C#N)=C/c1ccc(Cl)cc1)c1cc2c(ccc3ccccc32)oc1=O
[1]; MTCC 443, 24 h
  MIC: 250 µg/mL (≈ 566 µM)
[2]
  zone of inhibition at 1000 µg/mL: 17 mm
[3]; MTCC 96, 24 h
  MIC: 188 µg/mL (≈ 424 µM)
[4]
  zone of inhibition at 1000 µg/mL: 23 mm
[5]
  MIC: 125 µg/mL (≈ 283 µM)
[6]
  zone of inhibition at 1000 µg/mL: 17 mm

## COc1ccc(OC)c(-c2c(C#N)c(N)n(/N=C(\C)c3cc4c(ccc5ccccc54)oc3=O)c(=O)c2C#N)c1
[1]; MTCC 443, 24 h
  MIC: 125 µg/mL (≈ 235 µM)
[2]
  zone of inhibition at 1000 µg/mL: 18 mm
[3]; MTCC 96, 24 h
  MIC: 125 µg/mL (≈ 235 µM)
[4]
  zone of inhibition at 1000 µg/mL: 23 mm
[5]
  MIC: 125 µg/mL (≈ 235 µM)
[6]
  zone of inhibition at 1000 µg/mL: 23 mm
